# Experimental data published in the EternaBench riboswitch data.
# Legend:
# MS2 coat protein [1] = experiment: apparent Kd, MS2 coat protein; higher = weaker binding; RNA-MaP array; theophylline 2 mM where present
# Procedure, shortened: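 Stalled E. coli RNA polymerase transcribed each design on Illumina sequencing-chip clusters. The clusters were titrated with SNAP-549-labelled MS2 coat protein, starting at 0.7 or 1.5 nM and doubling up to 3 µM, first without ligand and then with constant ligand, in 100 mM Tris-HCl pH 7.5, 80 mM KCl, 4 mM MgCl2, BSA, DTT, yeast tRNA and Tween-20. Green signal was normalised to red-channel RNA signal and to the control-cluster median Fmax. The apparent Kd is the median of filtered binding-curve fits made for each cluster.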
# MS2 coat protein [2] = experiment: apparent Kd, MS2 coat protein; higher = weaker binding; RNA-MaP array
# Procedure, shortened: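 Designed RNAs were transcribed in place on an Illumina sequencing chip from sequenced DNA templates. At room temperature and with or without input ligand, they were incubated with fluorescently labeled MS2 coat protein from 1.5 nM to 3 μM, for 0.8–1.5 h at the lowest and 10–20 min at the highest concentrations. Apparent Kd is the median of the binding-curve fits made per cluster, with designs measured on fewer than 10 clusters excluded.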
# [3] = designed as: OFF switch for theophylline, no ligand
# [4] = ligand present: theophylline, designed as: OFF switch for theophylline
# [5] = designed as: ON switch for theophylline, no ligand
# [6] = ligand present: theophylline, designed as: ON switch for theophylline
# [7] = designed as: OFF switch for flavin mononucleotide, no ligand
# [8] = ligand present: flavin mononucleotide, designed as: OFF switch for flavin mononucleotide
# [9] = designed as: ON switch for flavin mononucleotide, no ligand
# [10] = ligand present: flavin mononucleotide, designed as: ON switch for flavin mononucleotide
sequence,measurement,setting,value
AAACUGGGUGUAAAAUAAAUAAUCACUGAUACCAGACUAUAGUAUGUCCCUUGGCAGCAGAAACAUGAGGAUCACCCAUGUAAUA,apparent Kd,MS2 coat protein [1]; [3],21.7 nM
same,apparent Kd,MS2 coat protein [1]; [4],21.3 nM
AACAGGGCUCGCACGAAGCCCUAAGGUGAUACCAGCACAUGUAAGUGCCCUUGGCAGCACGGUACAUGAGGAUCACCCAUGUAGA,apparent Kd,MS2 coat protein [1]; [5],64.3 nM
same,apparent Kd,MS2 coat protein [1]; [6],255 nM
AACCGAGGCUAUCCUCUAAGAAUAUGUGAUACCAGAAUAAUUUUAUUCCCUUGGCAGCAUGACAUGAGGAUCACCCAUGUGUCUU,apparent Kd,MS2 coat protein [1]; [5],134 nM
same,apparent Kd,MS2 coat protein [1]; [6],134 nM
AAGAAGUUUUGAUUUUUAUGAAGUAGUGAUACCAGUCAAGAAAGAGACCCUUGGCAGCGCAACAUGAGGAUCACCCAUGUAAGAA,apparent Kd,MS2 coat protein [1]; [3],25.4 nM
same,apparent Kd,MS2 coat protein [1]; [4],27.2 nM
AAGGGUGAGUCUCUAAUCCGUUUGACGGAUACCAGCGAGAGAUAUCGCCCUUGGCAGCCGACGACAUGAGGAUCACCCAUGUAAA,apparent Kd,MS2 coat protein [1]; [3],14.7 nM
same,apparent Kd,MS2 coat protein [1]; [4],17.2 nM
AAUAACAUGAGGAUCACCCAUGUAAAAGAUACCAGAGUGAUGAUCCUCCCUUGGCAGCUUAAAACGCUAUUGAUUACAAUAGCGA,apparent Kd,MS2 coat protein [1]; [5],54.9 nM
same,apparent Kd,MS2 coat protein [1]; [6],119 nM
AAUAAGCAGCUGCAAGGUGAUCCUGCAGAUACCAGCUAGGAAACUAGCCCUUGGCAGCUGCAACAUGAGGAUCACCCAUGUAAUA,apparent Kd,MS2 coat protein [1]; [3],34.8 nM
same,apparent Kd,MS2 coat protein [1]; [4],85.3 nM
AAUAUAAGUGUAAUUAUAUUUAUAUCUGAUACCAGACUCUCAUGUGUCCCUUGGCAGCAGUUACAUGAGGAUCACCCAUGUAUUA,apparent Kd,MS2 coat protein [1]; [5],76 nM
same,apparent Kd,MS2 coat protein [1]; [6],21.6 nM
AAUCUGUCGGGUGAUACCAGCCUCGGCACGUCUCGUGCCGAACAUGAGGAUCACCCAUGUGGCCCUUGGCAGCACAUGACAAAUC,apparent Kd,MS2 coat protein [1]; [5],258 nM
same,apparent Kd,MS2 coat protein [1]; [6],88.6 nM
ACAAGUCCUCAUGAUACCAGCGAUGAGACAUAGUCUCAACAUGAGGAUCACCCAUGUAUUCGCCCUUGGCAGCAUACGGUUUUUG,apparent Kd,MS2 coat protein [1]; [5],301 nM
same,apparent Kd,MS2 coat protein [1]; [6],28.5 nM
ACAUGAACAUGAGGAUCACCCAUGUAUGAUACCAGAAAAGAAGAGUUCCCUUGGCAGCGUACAACACAUGAGGAUCACCCAUGUG,apparent Kd,MS2 coat protein [1]; [5],24.1 nM
same,apparent Kd,MS2 coat protein [1]; [6],24.3 nM
ACAUGAGGAUCACCCAUGUUCCUCUUUGAUACCAGUGAGUUGUUUCGCCCUUGGCAGCGAGUGUUUGUUUUUUUGUUUUGUUUGG,apparent Kd,MS2 coat protein [1]; [3],215 nM
same,apparent Kd,MS2 coat protein [1]; [4],288 nM
GUCCUCGAAGGAUAUAUUGGAAAUUACAUGAGGAUCACCCAUGUCUCGUAGUAUAGCACGAUAGAAGGUCGGAAGA,apparent Kd,MS2 coat protein [2]; [7],36.1 nM
same,apparent Kd,MS2 coat protein [2]; [8],24.6 nM
GUCGAGAUUCAAGGAUAUCCGAUCUUACGCAUAGUAGAAUGACAUGAGGAUCACCCAUGUGUCCAGGAGAAGGUGAAUGGAUUU,apparent Kd,MS2 coat protein [2]; [7],33.3 nM
same,apparent Kd,MS2 coat protein [2]; [8],21.6 nM
GUCUCCUGAGAGAAGGCUCGCUCCGAGGAAUAGAGAGGAUAUCUACAUGAGGAUCACCCAUGUUGCCGAGGGAAAUGCACGGGU,apparent Kd,MS2 coat protein [2]; [7],68.9 nM
same,apparent Kd,MS2 coat protein [2]; [8],90.5 nM
GUCUGAUGACAUGAGGAUCACCCAUGUUGUAGGGUUACCUUCAGAAGGGCGAACUCGUAUAGAGCGCAGGAUAUGAAUCAAAGA,apparent Kd,MS2 coat protein [2]; [9],29.5 nM
same,apparent Kd,MS2 coat protein [2]; [10],11.9 nM
GUGUACUUUGAAGGAUAUAACGGCGGCAUUUUCUUAGAAGGUCAAGGGACAUGAGGAUCACCCAUGUUAACAUUGGUUCUAACA,apparent Kd,MS2 coat protein [2]; [7],10.6 nM
same,apparent Kd,MS2 coat protein [2]; [8],17.5 nM
GUUAGUUACACGGCCGCCACUCUUUGGCUUGGCUCAAGCUCCCAACAUGAGGAUCACCCAUGUCAGAGGACCGGGUGAACAACGU,apparent Kd,"MS2 coat protein [2]; designed as: ON switch for tryptophan, no ligand",134 nM
same,apparent Kd,"MS2 coat protein [2]; ligand present: tryptophan, designed as: ON switch for tryptophan",112 nM
GUUAUCUCAUGUUCGACGGACAUGAGGAUCACCCAUGUACCUUAGGAUAUUGAUGAAAUAUGGCGCAAGAAGGAAGGUAACGCU,apparent Kd,MS2 coat protein [2]; [7],6.47 nM
same,apparent Kd,MS2 coat protein [2]; [8],7.52 nM
GUUCGUAGGUAGGAUAUAAGAGCUGUACUCUUCUUAGAAGGACCCACAUGAGGAUCACCCAUGUUUUGGGCGUG,apparent Kd,MS2 coat protein [2]; [7],10.3 nM
same,apparent Kd,MS2 coat protein [2]; [8],35.5 nM
GUUCGUCCUACGGCCGCCACUAAAACACAUGAGGAUCACCCAUGUUAGUAUCCUGGCUGGUGUGAUAGGACCGGGUAGGGAAGAA,apparent Kd,"MS2 coat protein [2]; designed as: OFF switch for tryptophan, no ligand",12.1 nM
same,apparent Kd,"MS2 coat protein [2]; ligand present: tryptophan, designed as: OFF switch for tryptophan",24.1 nM
GUUCUGCAUAAGGAUAUAUGAGCACACGCAGACAUAGAAGGUAUGACAUGAGGAUCACCCAUGUCCUCUCGAGA,apparent Kd,MS2 coat protein [2]; [7],8.5 nM
same,apparent Kd,MS2 coat protein [2]; [8],8.65 nM
UAACCAAAUGGAUGACCACAUGAGGAUCACCCAUGUCGGCAACAGGAUAUUAUCAGAUGGGCUAAUAAGAAGGGUUACUCAGCC,apparent Kd,MS2 coat protein [2]; [7],14.9 nM
same,apparent Kd,MS2 coat protein [2]; [8],13.2 nM
UAACCACAUGAGGAUCACCCAUGUCCCACAUUCGCAGGAUAUGGGUCACUGAGGUCACUACCAGAAGGGCGGAUGC,apparent Kd,MS2 coat protein [2]; [9],467 nM
same,apparent Kd,MS2 coat protein [2]; [10],178 nM
UACAUGAACGUCAGGAUAUUGGUAUAUUACCUAGCCAAGAAGGGACAUGAGGAUCACCCAUGUAUUCGGUCCAA,apparent Kd,MS2 coat protein [2]; [7],25.2 nM
same,apparent Kd,MS2 coat protein [2]; [8],65.2 nM
UACAUGAGGAUCACCCAUGUCUCUAGUCGUUUUUGUUAGAAUAGAAGGAGUCGCAUAAAGCAUAACUAGGAUAUAUUCUUGUUU,apparent Kd,MS2 coat protein [2]; [9],16.3 nM
same,apparent Kd,MS2 coat protein [2]; [10],11.6 nM
